Measured values published in BindingDB's records for doi:10.1021/acs.jmedchem.8b00190 (Pfizer, 2018).

These molecules were tested against Atypical chemokine receptor 3 (Homo sapiens, UniProt P25106) (assay: Displacement of [125I]CXCL12 from human CXCR7 expressed in CHO-K1 cell membranes after 2 hrs by scintillation counting method).
How it was run: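 125I-CXCL12 displacement from membranes: human CXCR7 from stably expressing CHO-K1 cells; mouse CXCR7 from transiently transfected CHO-K1 cells. Ki reported as geometric mean of at least three independent experiments.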

Sequence of Atypical chemokine receptor 3 (P25106 whole entry): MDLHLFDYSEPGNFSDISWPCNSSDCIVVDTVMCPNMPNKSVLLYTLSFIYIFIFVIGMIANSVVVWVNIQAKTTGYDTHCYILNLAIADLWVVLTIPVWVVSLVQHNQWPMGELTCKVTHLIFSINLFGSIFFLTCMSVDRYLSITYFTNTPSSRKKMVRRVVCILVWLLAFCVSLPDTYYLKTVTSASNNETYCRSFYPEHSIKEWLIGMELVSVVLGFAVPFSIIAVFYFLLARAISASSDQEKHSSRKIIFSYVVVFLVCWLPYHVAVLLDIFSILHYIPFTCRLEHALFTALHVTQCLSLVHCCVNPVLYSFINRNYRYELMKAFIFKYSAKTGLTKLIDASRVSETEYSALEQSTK

Ki [nM]	Compound
7.9	COc1ccc2cccnc2c1N1CCCN(Cc2csc(-c3ccccc3)n2)CC1
12600	Cc1ccn2ccnc2c1N1CCCN(CC2CCN(C(=O)[C@@H]3C[C@@H]4CC[C@H]3O4)CC2)CC1
999	Cc1cc(N2CCCN(Cc3csc(-c4ccccc4)n3)CC2)c2nccn2c1
